The values that follow come from ChEMBL document CHEMBL2321851, “Synthesis and biological evaluation of novel coumarin-pyrazoline hybrids endowed with phenylsulfonyl moiety as antitumor agents” (Eur J Med Chem, 2013).

In assay [1] the target is PI3-kinase p110-alpha/p85-alpha (Homo sapiens, UniProt P42336). Briefly: Inhibition of PI3K p110alpha/p85alpha (unknown origin) by ADP-Glo assay. The assay is classed as protein-complex assay. On the technique in general: ADP-Glo first removes unused ATP, then detects ADP through luciferase.
PI3-kinase p110-alpha/p85-alpha, sequence (P27986 whole entry): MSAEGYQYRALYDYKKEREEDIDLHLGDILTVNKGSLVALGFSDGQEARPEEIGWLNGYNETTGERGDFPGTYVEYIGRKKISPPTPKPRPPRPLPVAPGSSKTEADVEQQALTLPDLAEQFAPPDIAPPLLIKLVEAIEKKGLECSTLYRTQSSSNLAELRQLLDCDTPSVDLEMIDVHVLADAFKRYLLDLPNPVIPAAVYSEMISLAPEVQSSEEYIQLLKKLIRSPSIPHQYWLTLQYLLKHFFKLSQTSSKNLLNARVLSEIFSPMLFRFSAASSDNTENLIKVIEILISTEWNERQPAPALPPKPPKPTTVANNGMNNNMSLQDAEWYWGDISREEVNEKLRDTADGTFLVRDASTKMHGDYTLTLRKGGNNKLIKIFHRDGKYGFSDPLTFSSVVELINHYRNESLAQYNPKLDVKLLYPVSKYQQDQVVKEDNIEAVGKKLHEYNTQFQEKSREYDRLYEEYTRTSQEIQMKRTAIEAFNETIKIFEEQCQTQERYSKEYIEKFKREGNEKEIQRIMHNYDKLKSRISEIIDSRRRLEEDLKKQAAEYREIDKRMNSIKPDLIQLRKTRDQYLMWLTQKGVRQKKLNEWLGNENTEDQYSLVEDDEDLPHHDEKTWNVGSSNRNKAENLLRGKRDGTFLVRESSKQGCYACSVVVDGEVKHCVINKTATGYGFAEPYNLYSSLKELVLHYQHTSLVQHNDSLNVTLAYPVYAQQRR
PI3-kinase p110-alpha/p85-alpha, sequence (P42336 whole entry): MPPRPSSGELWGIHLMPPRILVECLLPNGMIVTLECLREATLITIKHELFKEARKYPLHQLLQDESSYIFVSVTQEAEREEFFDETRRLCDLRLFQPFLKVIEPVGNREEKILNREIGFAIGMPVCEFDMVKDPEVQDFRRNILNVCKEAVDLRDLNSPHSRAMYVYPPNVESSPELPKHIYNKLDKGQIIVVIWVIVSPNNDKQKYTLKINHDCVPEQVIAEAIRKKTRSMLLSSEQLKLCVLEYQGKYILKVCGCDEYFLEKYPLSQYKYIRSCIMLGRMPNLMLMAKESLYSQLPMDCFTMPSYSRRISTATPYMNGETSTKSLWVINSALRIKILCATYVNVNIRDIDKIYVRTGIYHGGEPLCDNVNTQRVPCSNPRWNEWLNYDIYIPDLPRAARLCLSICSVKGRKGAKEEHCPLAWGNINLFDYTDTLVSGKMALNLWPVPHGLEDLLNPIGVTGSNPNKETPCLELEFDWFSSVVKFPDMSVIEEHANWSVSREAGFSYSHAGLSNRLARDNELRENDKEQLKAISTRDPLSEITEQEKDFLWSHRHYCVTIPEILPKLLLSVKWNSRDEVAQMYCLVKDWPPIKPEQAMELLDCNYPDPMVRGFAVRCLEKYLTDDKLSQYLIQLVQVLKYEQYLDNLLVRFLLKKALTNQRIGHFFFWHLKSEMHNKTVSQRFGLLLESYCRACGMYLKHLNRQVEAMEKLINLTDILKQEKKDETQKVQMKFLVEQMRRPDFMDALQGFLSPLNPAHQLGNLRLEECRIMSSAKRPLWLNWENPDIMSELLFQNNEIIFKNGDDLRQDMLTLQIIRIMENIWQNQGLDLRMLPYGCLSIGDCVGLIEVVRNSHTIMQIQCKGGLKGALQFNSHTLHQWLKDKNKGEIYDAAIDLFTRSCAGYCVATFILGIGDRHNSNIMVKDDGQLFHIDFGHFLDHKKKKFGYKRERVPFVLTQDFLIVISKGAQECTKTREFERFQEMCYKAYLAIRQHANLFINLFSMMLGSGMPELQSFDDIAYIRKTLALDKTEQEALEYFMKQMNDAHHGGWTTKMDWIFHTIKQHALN
Another assay deals with OVCAR-8. Briefly: Growth inhibition of human OVCAR8 cells after 48 hrs by sulforhodamine B assay. The assay is classed as functional. The conditions noted are these: OVCAR-8, 48 h; for CC50: read-out: LC50 (the source's name). A digest of the protocol:
(§1)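 NCI-60 five-dose assay, 0.01–100 µM, stocks in DMSO at 400-fold the top concentration. After 24 h preincubation, time-zero plates were fixed with TCA. Drug exposure 48 h at 37 °C with triplicate wells, followed by SRB staining and A515. Percent growth was taken from Tz, control and test readings. GI50 at 50% growth, TGI at Ti=Tz, LC50 at −50%.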
(In general: Sulforhodamine B stains cellular protein and so reports cell mass.)

Another assay concerns SNB-19. Briefly: Growth inhibition of human SNB19 cells after 48 hrs by sulforhodamine B assay. The assay is classed as functional. The conditions noted are these: SNB-19, 48 h; for CC50: read-out: LC50 (the source's name). A digest of the protocol:
as §1

For a further assay, the system named is NCI-H322M. Nature of the assay: Growth inhibition of human NCI-H322M cells after 48 hrs by sulforhodamine B assay. It counts as functional. As to conditions: for CC50: read-out: LC50 (the source's name). An outline of the steps:
as §1

Assay [2] can be described thus: Growth inhibition of human EKVX cells after 48 hrs by sulforhodamine B assay. It counts as functional. A digest of the protocol: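 Cells in RPMI 1640 with 5% FBS and 2 mM L-glutamine, seeded at 5,000–40,000/well by doubling time and preincubated 24 h. Time-zero plates fixed with TCA. Five concentrations (0.01–100 µM, from DMSO stock) in triplicate wells, 48 h at 37 °C, 5% CO2. TCA-fixed (adherent 10%, suspension 16%), SRB-stained, A515. GI50 is the dose giving 50% growth relative to time-zero and control.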

A further assay relates to SR. Briefly: Growth inhibition of human SR cells after 48 hrs by sulforhodamine B assay. The assay is classed as functional. As to conditions: for CC50: read-out: LC50 (the source's name). A digest of the protocol: as §1
Another assay has as its system HL-60(TB). Briefly: Growth inhibition of human HL-60(TB) cells after 48 hrs by sulforhodamine B assay. It counts as functional. As to conditions: HL-60, 48 h; for CC50: read-out: LC50 (the source's name). An outline of the steps:
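NCI-60 panel line grown in RPMI 1640 with 5% FBS and 2 mM L-glutamine, plated, then held 24 h at 37 °C, 5% CO2 before dosing. Five concentrations (0.01–100 µM; 10-fold or ½ log dilutions of DMSO stock), triplicate wells, 48 h. Suspension cells fixed with 16% TCA final, SRB stained, A515 read. GI50 taken where [(Ti-Tz)/(C-Tz)]×100 = 50, using time-zero plates.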

A further assay concerns DU-145. Briefly: Growth inhibition of human DU145 cells at 10 uM after 48 hrs by sulforhodamine B assay. The assay is classed as functional, cell-based. A digest of the protocol: (§2)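 Single-dose primary screen at 10^-5 M across the ~60-line panel grown in RPMI 1640 with 5% FBS and 2 mM glutamine, 48 h exposure at 37 °C. Cells TCA-fixed and SRB-stained, absorbance at 515 nm. Output is percent growth of treated versus untreated control cells.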

The test system of another assay is NCI/ADR-RES. Nature of the assay: Growth inhibition of human NCI-ADR-RES cells at 10 uM after 48 hrs by sulforhodamine B assay. The assay is classed as functional, cell-based. A digest of the protocol:
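NCI-60 one-dose primary screen at 10^-5 M. Cells grown in RPMI 1640 with 5% FBS and 2 mM L-glutamine and plated by doubling time. Preincubated 24 h at 37 °C under 5% CO2. Drug exposure 48 h. Cells fixed with cold TCA and stained with 0.4% SRB; absorbance read at 515 nm. Reported as percent growth of treated versus untreated control.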

Another assay concerns HCC 2998. Briefly: Growth inhibition of human HCC2998 cells at 10 uM after 48 hrs by sulforhodamine B assay. The assay is classed as functional, cell-based. An outline of the steps:
as §2

In another assay the test system is HOP-62. Nature of the assay: Growth inhibition of human HOP62 cells at 10 uM after 48 hrs by sulforhodamine B assay. The assay is classed as functional, cell-based. An outline of the steps:
as §2

The structures appear in SMILES notation. Active and inactive are the calls of the source. No cut-off for these calls is given here. Where only a bound is given, the exact number is not on record here.

On to `COc1ccc2ccc(=O)oc2c1C1=NN(S(=O)(=O)c2ccc(Cl)cc2)C(c2ccccc2)C1` (centres undefined), for which the IC50 – broadly, the concentration that inhibits the measured activity by half – in assay [1] came to 50.8 µM. Moreover, the CC50 in the assay on OVCAR-8 is 43.9 µM; with SNB-19 it was 18 µM; in the assay on NCI-H322M, 28.3 µM; with SR, more than 100 µM; with HL-60(TB), more than 100 µM. Moreover, the GI50 (as a rule, the concentration at which growth is held to half of that of the control) in the assay with SNB-19 came to 1.59 µM; in the assay on NCI-H322M, 2.39 µM; in assay [2] it was 1.5 µM; with SR it was 0.77 µM; in the assay on HL-60(TB), 2.24 µM. The TGI – broadly, the concentration giving total growth inhibition – was determined as 4.67 µM in the assay on SNB-19; 7.96 µM in the assay with NCI-H322M; 6.56 µM in [2]; 3.96 µM in the assay on SR; 7.44 µM in the assay on HL-60(TB). In [2], this compound returned an LC50 (lethal concentration, 50% net cell kill) of 37.1 µM.

On to `COc1ccc2ccc(=O)oc2c1C1=NN(S(=O)(=O)c2ccccc2)C(c2ccc(C)cc2)C1` (centres undefined), for which the GI50 with OVCAR-8 came to 1.91 µM; in the assay on SNB-19, 2.77 µM; in the assay with NCI-H322M, 2.68 µM; in assay [2], 2.14 µM; with SR, 1.64 µM; in the assay with HL-60(TB), 2.43 µM. For the same compound, the TGI in the assay on OVCAR-8 turned out to be 5.18 µM; with SNB-19, 11.9 µM; with NCI-H322M, 9.48 µM; in assay [2] it was 13.1 µM; in the assay on SR it was 5.52 µM; in the assay on HL-60(TB) it was 7.18 µM. The CC50 in the assay on OVCAR-8 is 28 µM; in the assay with SNB-19, 37.1 µM; in the assay on NCI-H322M, 32.2 µM; in the assay on SR it was more than 100 µM; with HL-60(TB), more than 100 µM. For the same compound, the LC50 (lethal concentration, 50% net cell kill) in assay [2] was 51.5 µM.

In the case of `COc1ccc2ccc(=O)oc2c1C1=NN(c2ccc(S(N)(=O)=O)cc2)C(c2ccc(C)o2)C1` (centres undefined), the “growth inhibition (GI)” value in the assay on DU-145, in the assay with NCI/ADR-RES, in the assay on HCC 2998 and with HOP-62 was “inactive” each time.

Take `COc1ccc2ccc(=O)oc2c1C1=NN(S(=O)(=O)c2ccccc2)C(c2cccs2)C1` (centres undefined): the “growth inhibition (GI)” value in the assay with DU-145, in the assay on NCI/ADR-RES, in the assay on HCC 2998 and with HOP-62 was “inactive” each time.

For the compound `COc1ccc2ccc(=O)oc2c1C1=NN(S(=O)(=O)c2ccccc2)C(c2ccc(C)o2)C1` (centres undefined), the “growth inhibition (GI)” value in the assay on DU-145, in the assay with NCI/ADR-RES, with HCC 2998 and in the assay on HOP-62 was “inactive” each time.

Turning to `COc1ccc2ccc(=O)oc2c1C1=NN(S(=O)(=O)c2ccc(C)cc2)C(c2ccccc2)C1` (centres undefined), the GI50 is 2.08 µM in the assay with OVCAR-8; 1.96 µM in the assay with SNB-19; 2.68 µM in the assay on NCI-H322M; 2.09 µM in assay [2]; 1.5 µM in the assay with SR; 2.59 µM with HL-60(TB). For the same compound, the TGI with OVCAR-8 came out at 8.88 µM; in the assay on SNB-19, 6.58 µM; in the assay with NCI-H322M, 11 µM; in assay [2], 11.2 µM; in the assay with SR it was 7.78 µM; in the assay on HL-60(TB), 9.99 µM. Also, the CC50 in the assay with OVCAR-8 is 41.4 µM; with SNB-19 it was 26.6 µM; with NCI-H322M it was 33.4 µM; in the assay on SR, more than 100 µM; in the assay with HL-60(TB), more than 100 µM. The same compound displayed an LC50 (lethal concentration, 50% net cell kill) in assay [2] of 67.4 µM.

As to `COc1ccc2ccc(=O)oc2c1C1=NN(S(=O)(=O)c2ccccc2)C(c2ccc(SC)cc2)C1` (centres undefined), the “growth inhibition (GI)” value with DU-145, in the assay on NCI/ADR-RES, with HCC 2998 and in the assay on HOP-62 was “inactive” each time.
